In ChEMBL document CHEMBL4334451, “Natural Alkaloid Berberine Activity against Pseudomonas aeruginosa MexXY-Mediated Aminoglycoside Resistance: In Silico and in Vitro Studies” (J Nat Prod, 2019):
Active and inactive are the calls of the source. No cut-off for these calls is given here.

Assays:
Type in all cases: protein-complex assay
[1] = molecular target: T1, MexXY/OprM (Pseudomonas aeruginosa (strain ATCC 15692 / DSM 22644 / CIP 104116 / JCM14847 / LMG 12228 / 1C / PRS 101 / PAO1)) (UniProt Q51487+Q9ZNG9+Q9ZNG8); test: Inhibition of MexXY/OPRM in Pseudomonas aeruginosa K767 assessed as reduction in bacterial resistance to tobramycin by measuring tobramycin MIC at 80 ug/ml incubated for 24 to 48 hrs by broth microdilution method (reference value: 0.25 ug/ml)
Method in brief: (§1)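 Broth microdilution per CLSI, with P. aeruginosa ATCC 27853 as reference strain, in 2-fold dilution series. Plates were incubated at 37°C and read for visible growth at 24 and 48 h. Berberine stock was in 50% DMSO/50% methanol, with final DMSO kept near 1%. Berberine was tested at 10–320 µg/ml, alone or at a fixed level with serial tobramycin.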

[2] = molecular target: T1, MexXY/OprM (Pseudomonas aeruginosa (strain ATCC 15692 / DSM 22644 / CIP 104116 / JCM14847 / LMG 12228 / 1C / PRS 101 / PAO1)); test: Inhibition of MexXY/OPRM in Pseudomonas aeruginosa C51 assessed as reduction in bacterial resistance to tobramycin by measuring tobramycin MIC at 80 ug/ml incubated for 24 to 48 hrs by broth microdilution method (reference value: 0.125 ug/ml)
[3] = molecular target: T1, MexXY/OprM (Pseudomonas aeruginosa (strain ATCC 15692 / DSM 22644 / CIP 104116 / JCM14847 / LMG 12228 / 1C / PRS 101 / PAO1)); test: Inhibition of MexXY/OPRM in Pseudomonas aeruginosa C76 assessed as reduction in bacterial resistance to tobramycin by measuring tobramycin MIC at 80 ug/ml incubated for 24 to 48 hrs by broth microdilution method (reference value: 32 ug/ml)
[4] = molecular target: T1, MexXY/OprM (Pseudomonas aeruginosa (strain ATCC 15692 / DSM 22644 / CIP 104116 / JCM14847 / LMG 12228 / 1C / PRS 101 / PAO1)); test: Inhibition of MexXY/OPRM in Pseudomonas aeruginosa C6 assessed as bacterial growth up to 320 ug/ml incubated for 24 to 48 hrs by broth microdilution method
Method in brief: (§2)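 Broth microdilution following CLSI guidelines, with P. aeruginosa ATCC 27853 as reference strain. Berberine was tested at 2-fold concentrations from 10 to 320 µg/ml, dissolved in 50% DMSO/50% methanol, with the top concentration set to keep final DMSO close to 1%. Plates were incubated at 37°C and read for visible growth at 24 and 48 h.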

[5] = molecular target: T1, MexXY/OprM (Pseudomonas aeruginosa (strain ATCC 15692 / DSM 22644 / CIP 104116 / JCM14847 / LMG 12228 / 1C / PRS 101 / PAO1)); test: Inhibition of MexXY/OPRM in Pseudomonas aeruginosa C9 assessed as bacterial growth up to 320 ug/ml incubated for 24 to 48 hrs by broth microdilution method; method in brief: as §1
[6] = molecular target: T1, MexXY/OprM (Pseudomonas aeruginosa (strain ATCC 15692 / DSM 22644 / CIP 104116 / JCM14847 / LMG 12228 / 1C / PRS 101 / PAO1)); test: Inhibition of MexXY/OPRM in Pseudomonas aeruginosa C15 assessed as bacterial growth up to 320 ug/ml incubated for 24 to 48 hrs by broth microdilution method; method in brief: as §2
[7] = molecular target: T1, MexXY/OprM (Pseudomonas aeruginosa (strain ATCC 15692 / DSM 22644 / CIP 104116 / JCM14847 / LMG 12228 / 1C / PRS 101 / PAO1)); test: Inhibition of MexXY/OPRM in Pseudomonas aeruginosa C52 assessed as bacterial growth up to 320 ug/ml incubated for 24 to 48 hrs by broth microdilution method; method in brief: as §2
[8] = molecular target: T1, MexXY/OprM (Pseudomonas aeruginosa (strain ATCC 15692 / DSM 22644 / CIP 104116 / JCM14847 / LMG 12228 / 1C / PRS 101 / PAO1)); test: Inhibition of MexXY/OPRM in Pseudomonas aeruginosa C70 assessed as bacterial growth up to 320 ug/ml incubated for 24 to 48 hrs by broth microdilution method; method in brief: as §2

## COc1ccc2cc3[n+](cc2c1OC)CCc1cc2c(cc1-3)OCO2 [BERBERINE]
[1]
  MIC: 0.125 µg/mL
[2]
  MIC: < 0.125 µg/mL
[3]
  MIC: 16 µg/mL
[4]
  inhibition: inactive
[5]
  inhibition: inactive
[6]
  inhibition: inactive
[7]
  inhibition: inactive
[8]
  inhibition: inactive
